Data reported in paper PMC7941041 (Biochemistry and Biophysics Reports, 2021).
Square brackets hold non-standard residues; d marks the D form. pS = N[C@@H](COP(=O)(O)O)C(=O)O

T1: hArc-NL (residues 207–277) (Homo sapiens, UniProt Q7LC44)
T1 sequence (Q7LC44 207-277): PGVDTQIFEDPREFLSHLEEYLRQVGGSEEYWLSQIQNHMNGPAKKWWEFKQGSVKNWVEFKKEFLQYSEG

T2: hArc-CT (residues 206–396, containing both lobes) (Homo sapiens, UniProt Q7LC44)
T2 sequence (Q7LC44 206-396): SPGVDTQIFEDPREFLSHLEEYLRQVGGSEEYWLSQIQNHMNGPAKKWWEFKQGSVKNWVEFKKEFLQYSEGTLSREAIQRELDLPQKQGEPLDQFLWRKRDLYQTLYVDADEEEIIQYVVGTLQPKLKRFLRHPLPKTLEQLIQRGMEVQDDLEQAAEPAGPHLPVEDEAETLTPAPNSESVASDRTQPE

T3: human Arc N-lobe (hArc-NL, residues 207–277) (human, UniProt Q7LC44 207-277)
T3 sequence: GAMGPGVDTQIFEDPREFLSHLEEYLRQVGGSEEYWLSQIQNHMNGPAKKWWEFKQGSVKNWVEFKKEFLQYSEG

T4: human Arc C-terminal domain (hArc-CT, residues 206–396, containing both lobes) (human, UniProt Q7LC44 206-396)
T4 sequence: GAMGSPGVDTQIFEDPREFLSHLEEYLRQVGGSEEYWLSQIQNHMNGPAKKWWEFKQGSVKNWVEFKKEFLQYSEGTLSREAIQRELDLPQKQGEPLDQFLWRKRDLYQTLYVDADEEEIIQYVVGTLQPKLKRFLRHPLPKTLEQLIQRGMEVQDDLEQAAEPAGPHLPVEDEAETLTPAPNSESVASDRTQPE

B1: phosphorylated stargazin peptide pStg(phos) (peptide)
peptide: Ac-RIP[pS]YRYR-NH2
SMILES: CC[C@H](C)[C@H](NC(=O)[C@H](CCCNC(=N)N)NC(C)=O)C(=O)N1CCC[C@H]1C(=O)N[C@@H](COP(=O)(O)O)C(=O)N[C@@H](Cc1ccc(O)cc1)C(=O)N[C@@H](CCCNC(=N)N)C(=O)N[C@@H](Cc1ccc(O)cc1)C(=O)N[C@@H](CCCNC(=N)N)C(N)=O

Columns and labels:
[1] = biological target: T1, hArc-NL (residues 207–277); test: ITC analysis of peptide binding to hArc-NL; settings: 20 mM Tris-HCl pH 7.4, 150 mM NaCl, +25 °C, one-site binding model
How it was run: (§1)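 Human Arc constructs carried a cleavable His-MBP tag and were expressed in E. coli BL21 with IPTG induction at +30 °C. They were purified by Ni-NTA and size-exclusion chromatography, and TEV cleavage left an N-terminal GAMG. Peptides were N-acetylated and C-amidated. Peptide (2.5–5.0 mM) was titrated into the cell containing protein (0.25–0.5 mM).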

[2] = biological target: T2, hArc-CT (residues 206–396, containing both lobes); test: ITC analysis of peptide binding to hArc-CT; settings: 20 mM Tris-HCl pH 7.4, 150 mM NaCl, +25 °C, one-site binding model
How it was run: as §1

[3] = biological target: T3, human Arc N-lobe (hArc-NL, residues …); test: ITC
[4] = biological target: T4, human Arc C-terminal domain (hArc-CT, …); test: ITC

Row | Molecule | -TΔS [1] | ΔH [1] | -TΔS [2] | ΔH [2] | dH [3] | Kd [3] | Kd [4] | dH [4]
1 | Ac-MPGCFRMR-NH2 [GKAP-R5] | +4.7 kcal/mol/° | -8.2 ± 0.3 kcal/mol | – | – | – | – | – | –
2 | Ac-RIPSYRYR-NH2 [pStg(wt)] | +7.0 kcal/mol/° | -13.1 ± 0.1 kcal/mol | +6.4 kcal/mol/° | -12.0 ± 0.2 kcal/mol | – | – | – | –
3 | Ac-RIPSYRYRYQRRSRSSSRSTE-NH2 [pStg(long)] | – | – | +14.0 kcal/mol/° | -20.2 ± 0.2 kcal/mol | – | – | – | –
4 | Ac-TSPKFRSR-NH2 [GKAP-R4] | +6.6 kcal/mol/° | -10.9 ± 0.4 kcal/mol | +2.5 kcal/mol/° | -6.8 ± 0.1 kcal/mol | – | – | – | –
5 | Ac-TSPKFRSRNESYMRAMST-NH2 [GKAP-R4(long)] | +3.1 kcal/mol/° | -7.2 ± 0.2 kcal/mol | +2.2 kcal/mol/° | -6.8 ± 0.2 kcal/mol | – | – | – | –
6 | B1 | – | – | – | – | -66.5 ± 0.6 kcal/mol | – | – | –
7 | Ac-RIPSYRYR-NH2 [stargazin peptide pStg(wt)] | – | – | – | – | -13.1 ± 0.1 kcal/mol | 33.6 ± 1.1 µM | 80 ± 4 µM | -12 ± 0.2 kcal/mol
8 | Ac-RIPSYRYRYQRRSRSSSRSTE-NH2 [long stargazin peptide pStg(long)] | – | – | – | – | – | – | 26.4 ± 1.2 µM | -20.2 ± 0.2 kcal/mol
9 | Ac-MPGCFRMR-NH2 [GKAP repeat 5 peptide] | – | – | – | – | -8.2 ± 0.3 kcal/mol | 2390 ± 314 µM | – | –
10 | Ac-TSPKFRSRNESYMRAMST-NH2 [long GKAP repeat 4 peptide] | – | – | – | – | -7.2 ± 0.2 kcal/mol | 426 ± 12 µM | 391 ± 18 µM | -6.8 ± 0.2 kcal/mol
11 | Ac-TSPKFRSR-NH2 [GKAP repeat 4 peptide] | – | – | – | – | -10.9 ± 0.4 kcal/mol | 714 ± 19 µM | 763 ± 10 µM | -6.8 ± 0.1 kcal/mol
